# Only some compounds are listed: those with a hit (about 2.9% of all), similar ones and a draw of the others.
# SENP1 inh – SENP1 (human) catalytic domain inhibition. Q9P0U3. recombinant SENP1 catalytic domain, CyPet-SUMO1-YPet FRET cleavage. inhibition, % at 10 µM. 360,000 tested, 0.21% active. AID 624204;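 active means inhibition at least 30% at 10 µM, raw YFP signal under a set limit, fluorescence ratio 0.5 to 1.5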
#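 Test system: recombinant human SENP1 catalytic domain, His6-tagged / Medium: pH 8 Tris buffer with EDTA, NaCl, BME, BSA, NP40, catalase / Also added: SUMO1 FRET substrate flanked by Cypet and Ypet, 25 nM / Times: 50 min reaction at room temperature / Signal: FRET, CFP and YFP emission / Control set: no-enzyme low control and enzyme-plus-DMSO high control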
# HSP90 inh – blocks HSP90-mediated luciferase refolding in reticulocyte lysate | Rabbit reticulocyte lysate, luciferase refolding luminescence, 3 h | inhibition, % at 5.6 µM | 290,000 tested, 0.91% active | AID 1789;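 active means inhibition above the screen-wide mean plus 3 SD, computed separately per campaign, cut at about 16% in these data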;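 further: inhibitors lower the luminescence because luciferase stays unfolded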
# SENP8 block-1 – blocks human SENP8 cleavage of Nedd8 substrate; Q96LD8; recombinant SENP8, Nedd8 substrate fluorescence; inhibition, % at 20 µM; 360,000 tested, 0.64% active; AID 602440; in the data active means inhibition mostly above about 40%, no sharp cut-off; inactive means mostly below about 27%
# SENP6 block – blocks the human protease SENP6. Recombinant SENP6 catalytic domain, aminoluciferin luminescence. AID 2599. inhibition, % at 10 µM. 330,000 tested, 1.8% active;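 active means inhibition above about 50% at the single tested dose, limit read from the data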
# Target sequence (Q9GZR1 628-1112 limits assumed): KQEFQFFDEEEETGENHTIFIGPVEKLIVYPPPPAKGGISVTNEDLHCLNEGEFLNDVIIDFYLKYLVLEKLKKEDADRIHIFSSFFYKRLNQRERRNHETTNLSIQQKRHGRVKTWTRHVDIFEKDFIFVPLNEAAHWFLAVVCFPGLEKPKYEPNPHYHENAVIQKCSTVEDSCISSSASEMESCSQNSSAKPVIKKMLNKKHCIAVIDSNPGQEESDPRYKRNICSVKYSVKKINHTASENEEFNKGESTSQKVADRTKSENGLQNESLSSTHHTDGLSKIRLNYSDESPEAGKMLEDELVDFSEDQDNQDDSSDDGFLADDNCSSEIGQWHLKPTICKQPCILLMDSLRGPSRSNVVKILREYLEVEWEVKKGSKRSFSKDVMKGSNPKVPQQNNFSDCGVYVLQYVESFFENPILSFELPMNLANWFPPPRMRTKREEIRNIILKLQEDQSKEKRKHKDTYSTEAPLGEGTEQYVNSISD
# SENP7 block – blocks the human protease SENP7. Q9BQF6. inhibition, % at 5 µM. AID 434973. 330,000 tested, 1.5% active. recombinant SENP7, Z-RLRGG-aminoluciferin luminescence, 40 min;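 active means inhibition above about 50% at the single test dose, limit read from the data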
# SENP8 block-2 – inhibitors of human SENP8 protease; Q96LD8; purified SENP8, Z-RLRGG-aminoluciferin cleavage, luminescence; inhibition, % at 10 µM; 330,000 tested, 1.2% active; AID 2540; in the data active means inhibition above about 50%
# SENP8 confirm – human SENP8 inhibition, confirmed | shares compounds with SENP7 block | Recombinant SENP8, Z-RLRGG-aminoluciferin luminescence, 60 min | 6,200 tested, 40% active | inhibition, % at 12.5 µM;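 active means mean inhibition across replicates above about 50%, limit read from the data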
# SENP6 confirm – human SENP6 inhibition, confirmed; shares compounds with SENP7 block; recombinant SENP6, Z-RLRGG-aminoluciferin luminescence; inhibition, % at 12.5 µM; 6,200 tested, 58% active; AID 488915
# SENP7 conf – confirmation of human SENP7 protease inhibitors. shares compounds with SENP7 block. recombinant SENP7, Z-RLRGG-aminoluciferin luminescence, 40 min. AID 488917. inhibition, % at 12.5 µM. 6,200 tested, 69% active
# Casp3 select – inhibits human caspase-3 in SENP selectivity test; shares compounds with SENP7 block; purified caspase-3, Z-DEVD-aminoluciferin luminescence, 60 min; inhibition, % at 12.5 µM; 6,200 tested, 60% active; AID 488918;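 active means mean inhibition above about 50%, limit read from the data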
# Target sequence (P42574 28-227 limits assumed): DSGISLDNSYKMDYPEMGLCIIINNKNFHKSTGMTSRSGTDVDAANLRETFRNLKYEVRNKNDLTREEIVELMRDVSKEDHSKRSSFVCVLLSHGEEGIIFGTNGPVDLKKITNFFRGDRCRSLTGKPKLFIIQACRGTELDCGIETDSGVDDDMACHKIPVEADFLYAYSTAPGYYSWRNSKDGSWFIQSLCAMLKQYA
# Luc interf – counter-screen for SENP inhibitors: luminescence interference | shares compounds with SENP7 block | Pre-incubated SENP8/Z-RLRGG-aminoluciferin, luciferase luminescence interference | inhibition, % at 12.5 µM | 6,200 tested, 39% active | AID 488919;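 active means mean inhibition above about 50% when retested at one dose, limit read from the data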
# Numbers stand for hits; 0 = inactive; - = not tested or not shown.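 How the source made its calls, unless noted: active means mean inhibition above about 50% in the one-dose retest (limit read from the data); inactive means the rest.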
SMILES,SENP1 inh,HSP90 inh,SENP8 block-1,SENP6 block,SENP7 block,SENP8 block-2,SENP8 confirm,SENP6 confirm,SENP7 conf,Casp3 select,Luc interf
O=C(N[C@@H](Cc1ccccc1)C(=O)O)c1ccc(C(F)(F)F)cc1,0,0,0,0,0,0,-,-,-,-,-
CCOC(=O)c1ccc(N(C(=O)CNC(=O)c2ccco2)C(C(=O)NCC2CCCO2)c2ccc(OC)c(OC)c2)cc1 (stereo not drawn),0,0,0,0,0,0,-,-,-,-,-
Nc1nc(Nc2ccc(Cl)cc2)nc(NCCO)c1[N+](=O)[O-],0,0,0,0,0,0,-,-,-,-,-
COC(=O)c1ccc(/C(O)=C(\C#N)c2nc3ccccc3s2)cc1,0,0,0,91,0,88,0,0,0,0,0
CC(C)NC(=O)c1ccc2c3n(nc2c1)-c1ccc(Cl)cc1CO3,0,-,0,0,0,54,0,0,62,0,0
CS(=O)c1ccccc1-c1nc(-c2ccc(Cl)cc2)no1 (stereo not drawn),0,0,0,0,0,0,-,-,-,-,-
COc1ccc(OCC(=O)OCC(=O)Nc2ccc3[nH]c(=O)[nH]c3c2)cc1,0,-,0,0,0,0,-,-,-,-,-
O=C(COC(=O)c1ccccc1Nc1ccc(SC(F)F)cc1)NCc1ccco1,0,0,0,65,0,0,0,0,0,0,0
Cc1noc(C)c1C(=O)OCC(=O)c1cc(C)n(Cc2ccccc2Cl)c1C,0,0,0,68,0,0,0,0,0,0,0
O=C(Cc1cccc(NC(=O)C2CCCN(C(=O)CCc3ccccc3)C2)c1)Nc1cccc(C(=O)N2CCCC2)c1 (stereo not drawn),0,-,0,0,0,0,-,-,-,-,-
CC1(C)Cc2c(C#N)c(N)n(-c3ccccc3)c(=S)c2CO1,0,0,0,0,0,0,-,-,-,-,-
COc1ccc(NC(=O)CSc2ncn(-c3ccccc3)n2)cc1Cl,0,0,0,93,0,0,0,0,0,0,0
COc1ccc(C(=O)Nc2nc3cc(OC)c(OC)cc3c(=O)[nH]2)cc1,0,0,0,0,0,0,-,-,-,-,-
CCC(=O)N(C1=C(NC)C(=O)c2ccccc2C1=O)C(C)C,0,0,59,87,0,0,0,0,0,0,0
O=c1cc(-c2ccccc2)oc2ccc(Br)cc12,0,-,0,0,73,0,0,0,0,0,0
COC(=O)[C@]12CCCCC=C1N(Cc1ccc(Cl)cc1Cl)C(=O)[C@H](CC(=O)NCCc1ccccc1OC)C2,0,-,0,-,-,-,-,-,-,-,-
CCOC(=O)N/N=C/c1ccccc1F,0,0,0,0,0,0,-,-,-,-,-
COc1cc(/C=N/N=C(\N)c2nonc2N)ccc1O,0,0,0,93,94,89,93,92,99,94,92
O=C(Nc1ccc(F)c(Cl)c1)c1ccc2c(c1)OCO2,0,0,0,88,76,81,0,90,100,84,0
O=C(COC(=O)c1ccccc1O)Nc1cccc(S(=O)(=O)N2CCCC2)c1,0,-,0,0,0,0,-,-,-,-,-
CC1=C(C(=O)N(C(C)C)C(C)C)CC(CC(=O)NCc2ccco2)C(=O)N1Cc1ccc(F)cc1 (stereo not drawn),0,-,0,-,-,-,-,-,-,-,-
O=C(N/N=C/c1cc2c(cc1Cl)OCO2)c1ccccn1,0,0,0,66,0,0,0,0,0,52,0
Cc1nnc(SCC(=O)Nc2cccc(Br)c2)s1,0,-,0,0,0,0,-,-,-,-,-
Cc1nn(C)c(C)c1/C=N/NC(=O)c1csc2ccccc12,-,0,-,0,0,0,-,-,-,-,-
COc1cc2sc3ccc(C#CC4(O)CCCCC4)cc3c(=O)c2cc1OC,0,-,0,98,99,94,66,70,91,81,0
SMILES,SENP1 inh,HSP90 inh,SENP8 block-1,SENP6 block,SENP7 block,SENP8 block-2,SENP8 confirm,SENP6 confirm,SENP7 conf,Casp3 select,Luc interf
Nc1c2c(nc3sc4c(c13)CCCCC4)CCCCC2,0,0,0,73,74,57,0,0,0,0,0
O=S(=O)(c1cccc(-c2nc3n(n2)Cc2ccccc2-3)c1)N1CCCC1,0,0,0,0,0,0,-,-,-,-,-
COc1cc2sc3cc(NCC[C@@H]4CCCN4C)ccc3c(=O)c2cc1OC,0,-,0,57,53,50,0,0,0,0,0
Clc1cc2nc(-c3cccnc3Cl)[nH]c2cc1Cl,0,0,0,77,73,0,0,0,90,59,0
CSc1ccccc1NC(=O)Nc1cccc(F)c1,0,0,0,86,83,69,87,86,98,79,68
O=C(Nc1c(-c2ccccc2)[nH][nH]c1=O)c1ccc(-c2ccccc2)cc1,0,-,0,-,-,-,-,-,-,-,-
Oc1ccc2ccccc2c1N=Nc1ccc(F)cc1,0,0,0,0,0,0,-,-,-,-,-
Cc1ccccc1N1Cc2ccccc2C1=O,0,-,0,-,-,-,-,-,-,-,-
N#C/C(=C(/O)c1ccccc1F)c1nc2cc(C(F)(F)F)ccc2s1,0,0,0,0,0,0,-,-,-,-,-
O=C(O)c1cccc(-n2cc(-c3cccc(C(F)(F)F)c3)cn2)c1,0,0,0,85,59,78,0,87,97,0,91
COc1cc2sc3cc(NCc4ccc5c(c4)OCO5)ccc3c(=O)c2cc1OC,0,-,0,0,70,0,0,0,0,0,0
COc1cccc(CN2CCN(C(=O)c3oc4c(F)cccc4c3C)CC2=O)c1,0,0,0,87,0,0,0,0,0,0,0
Cc1cccc(Nc2nc(-c3cccs3)cs2)n1,0,0,0,90,81,89,0,96,102,76,87
CCOc1cccc(C(=O)Nc2cccc(C(C)=O)c2)c1,0,0,0,0,0,0,-,-,-,-,-
Clc1ccccc1Nc1nc(-c2cccnc2)cs1,0,0,0,88,83,74,89,86,97,66,53
COc1ccc(S(=O)(=O)Nc2ccc3c(c2)OCO3)cc1,0,0,0,0,0,0,-,-,-,-,-
Cc1cccc(Nc2nc(-c3ccc(F)cc3)cs2)n1,0,0,0,95.6,84.6,84.3,0,81.3,96.9,55.7,0
O=C(Nc1ccc(OCc2ccccc2)cc1)c1cccc([N+](=O)[O-])c1,0,0,0,0,56,0,0,0,0,0,0
Oc1[nH]c2ccccc2c1N=Nc1ccccc1,0,0,50,88,80,73,0,73,94,62,0
C/C(=N\OC(=O)c1ccc(C)cc1)c1sc(C)nc1C,0,0,0,79,77,62,0,73,92,79,57

# Screening data as filed in PubChem BioAssay.
